Experiment [1] has as its system Mus musculus. Briefly: Induction of JNK phosphorylation in human NCI-H1703 cells xenografted NCr nu/nu Charles river mouse tumor at 6 umol/kg, iv administered 3 times a week for 3 weeks by immunohistochemical analysis. Type of experiment: functional, organism-based. (A xenograft is tissue or cells of one species grown in another, often human tumour cells in immunodeficient mice.)

Experiment [2] can be described thus: Activation of JNK phosphorylation in human NCI-H1703 cells assessed as c-jun phosphorylation at Ser63 at 1 uM pretreated for 30 mins by Western blot analysis in presence of JNK inhibitor 1,9-pyrazoloanthrone. Type of experiment: cell-based. In a few lines: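 Before compound exposure (1 μM), H1703 cells received the JNK inhibitor 1,9-pyrazoloanthrone at 50 μM for 30 min. Phosphorylated JNK, ATF2 and c-jun, and ATF3 protein, then detected by Western blot. Representative blots shown.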

The subject of experiment [3] is NCI-H1703. The experiment can be described thus: Induction of apoptosis in human NCI-H1703 cells assessed as PARP cleavage after 1 to 6 hrs by Western blot analysis. Type of experiment: functional, cell-based. A general note: A western blot detects proteins with antibodies after separation by electrophoresis.
Experiment [4] is described as follows: Activation of JNK phosphorylation in human NCI-H1703 cells assessed as increase in ATF3 protein level at 1 uM by Western blot analysis. Type of experiment: cell-based.
Experiment [5] can be described thus: Activation of JNK phosphorylation in human NCI-H1703 cells assessed as increase in ATF3 mRNA level at 5 uM after 1.5 hrs by quantitative real-time PCR analysis relative to control. Type of experiment: cell-based. In outline:
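Cells were H1703 treated with compound or DMSO control. Total RNA was isolated and residual genomic DNA removed. ATF3 mRNA was measured by quantitative RT-PCR with β-actin as internal control. Reported as mean ± SE.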
On the technique in general: Real-time PCR tracks product formation cycle by cycle.

For experiment [6], the system named is NCI-H1703. Briefly: Cell cycle arrest in human NCI-H1703 cells assessed as accumulation at G2 phase at 1 uM after 6 hrs by FACS analysis (reference value: 8%). The format is functional.
Experiment [7] has as its system NCI-H1703. Briefly: Antitumor activity against human NCI-H1703 cells xenografted in athymic NCr Charles river nu/nu mouse assessed as reduction of tumor weight at 6 umol/kg, iv administered 3 times a week for 3 weeks relative to vehicle treated control. The format is functional. On the set-up: scale not given: the % may be the effect or the level left. In outline:
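H1703 cells (5×10^6) injected s.c. into the flank of 7-week-old female athymic NCr-nu/nu mice. Dosing began once tumors reached at least 2×2×2 mm (typically 4 weeks). Body weight recorded before each injection. Mice sacrificed 2 h after the last dose and tumors excised and weighed. 13–15 mice/group; Mann-Whitney test; mean ± SE.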

A short description of experiment [8]: Activation of JNK phosphorylation in human NCI-H1703 cells assessed as c-jun phosphorylation at Ser63 at 1 uM by Western blot analysis. The format is cell-based. In a few lines:
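Lysates immunoblotted with phospho-specific antibodies against SEK1/MKK4, SAPK/JNK, ATF2 and c-jun. Membranes reprobed for total SAPK/JNK as loading control. Representative blots shown.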

Calls of active or inactive are those of the source. No cut-off for these calls is given here.

As for `CCOC(=O)N1CCN(/[N+]([O-])=N/Oc2ccc([N+](=O)[O-])cc2[N+](=O)[O-])CC1`, the outcome in experiment [1], in experiment [3] and in experiment [8] was Active. Besides, in experiment [2], the outcome was inactive. In addition, the results for the Activity entry in experiment [4], in experiment [6] and in experiment [7] were “tde”, 37% and 49%, respectively. For the same compound, the fold change (FC) in experiment [5] came to 10.

The record behind these values is ChEMBL document CHEMBL1914422, “Activation of the c-Jun N-terminal kinase/activating transcription factor 3 (ATF3) pathway characterizes effective arylated diazeniumdiolate-based nitric oxide-releasing anticancer prodrugs” (J Med Chem, 2011).
